# Source: PubChem
# HCV NS3 hel inh: inhibitors of Hepatitis C virus NS3 helicase. NS3 helicase DNA unwinding, Cy5 molecular beacon fluorescence. inhibition, % at 10.9 µM. 0.56% of 290,000 active;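 active means inhibition above the mean of all tested compounds plus 3 SD, set per campaign, cut at about 35% in these data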;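 further: 0% = DMSO wells and 100% = thioflavine S control wells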
#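 Assay system – hepatitis C virus NS3 helicase domain fragment enzyme · Buffer or medium – MOPS pH 6.5, MgCl2, DTT, Tween20, BSA · Reagent – Cy5/quencher beacon DNA duplex and ATP to start · Compound – single 10.9 µM dose · Timing – 1 h at 25 °C · Technique – Cy5 beacon fluorescence read at start and 1 h · Measure – % inhibition of unwinding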
# DNA FID counter-1: displaces DNA intercalator in HCV helicase counter-screen. DNA fluorescent intercalator displacement, fluorescence. inhibition, % at 7.9 µM. 0.17% of 290,000 active. AID 1845;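 further: 0% = vehicle and 100% = reference compound; higher means more ethidium bromide displaced from hairpin DNA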
# VIM-2 inhibitor: blocks Pseudomonas aeruginosa VIM-2 metallo-beta-lactamase. AID 1527. purified VIM-2, nitrocefin hydrolysis, epi-absorbance fluorescence. 0.89% of 290,000 active. inhibition, % at 5.6 µM;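 active means inhibition above the mean of all tested compounds plus 3 SD, cutoff set per screening run, cut at about 7.5% in these data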;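 further: red hydrolysis product quenches plate fluorescence so inhibitors raise well fluorescence; 0% = enzyme with DMSO and 100% = DMSO without enzyme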
# IMP-1 inhibitor: blocks Pseudomonas aeruginosa IMP-1 metallo-beta-lactamase | purified IMP-1, nitrocefin hydrolysis, epi-absorbance fluorescence | inhibition, % at 5.6 µM | 0.45% of 290,000 active;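 active means inhibition above the mean plus 3 SD of all compounds in the same screening run, cut at about 4.5% in these data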;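 further: 0% = IMP-1 with DMSO and 100% = DMSO wells lacking enzyme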
#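 System: purified IMP-1; amount: IMP-1 0.2 nM before substrate addition; compound: single dose, 5.6 µM; times: 25 °C, 15 min preincubation, 25 min reaction; signal: Epi-absorbance via hydrolysed-nitrocefin quenching of white-plate fluorescence, 480/530 nm, EDTA stop; benchmarks: DMSO with and without IMP-1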
# SUMO HTRF inh: SUMOylation inhibition. P63279. HTRF SUMOylation assay, SAE1/SAE2 + UBC9, in vitro. inhibition, % at 35 µM. 0.36% of 290,000 active; in the data active means inhibition above about 50%, passing the limit was not always enough
# Target sequence (P63279 whole entry, looked up): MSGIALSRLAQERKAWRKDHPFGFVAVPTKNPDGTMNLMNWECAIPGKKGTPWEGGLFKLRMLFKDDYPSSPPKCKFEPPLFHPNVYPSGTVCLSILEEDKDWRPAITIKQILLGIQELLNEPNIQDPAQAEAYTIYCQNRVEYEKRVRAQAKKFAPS
# NS3 hel confirm: confirmation of Hepatitis C virus NS3 helicase inhibitors | shares compounds with HCV NS3 hel inh | NS3 helicase DNA unwinding, Cy5 molecular beacon fluorescence | inhibition, % at 10.9 µM | 31% of 1,600 active | AID 1943;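 active means inhibition above the mean of all tested compounds plus 3 SD, cutoff set per campaign, cut at about 36% in these data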
# DNA FID counter-2: intercalator displacement, NS3 helicase counter-screen. shares compounds with HCV NS3 hel inh. DNA fluorescent intercalator displacement, fluorescence. inhibition, % at 7.9 µM. 4% of 1,600 active. AID 1945;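 further: 0% = vehicle and 100% = reference compound; higher means more displacement of ethidium bromide from the DNA hairpin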
# DNA FID DR: counter-screen for HCV NS3 helicase inhibitors: DNA intercalator displacement dose response. shares compounds with HCV NS3 hel inh. fluorescent intercalator displacement from DNA, fluorescence. IC50, µM. 120 tested, under 10 active. AID 2172; call rule not given here
# Numbers without * were called inactive; ? = inconclusive; nt = not tested or not shown. Shown are actives, neighbours in structure and some others; about 2.1% of the full set was active somewhere. Unless noted, no stated cut-off is given here; in the data, active means inhibition above about 37%; inactive means the rest.
SMILES,HCV NS3 hel inh,DNA FID counter-1,VIM-2 inhibitor,IMP-1 inhibitor,SUMO HTRF inh,NS3 hel confirm,DNA FID counter-2,others
CNC(=S)NCCc1cc2c(OC)ccc(OC)c2[nH]c1=O,14,-4,-2,-2,11,nt,nt,
COc1cccc(C2c3[nH]c4ccccc4c3C[C@H]3C(=O)N(CCCOC(C)C)CC(=O)N23)c1 (stereo not given in full),85*,-30,-1,-2,17,-9,-28,
CCCOc1cccc(C2/C(=C(\O)c3ccc4c(c3)OCCO4)C(=O)C(=O)N2CCCn2ccnc2)c1 (stereo not given),41*,-25,-3,-3,16,-20,-33,
O=[N+]([O-])/C(C=Nc1ccccc1O)=C\Nc1ccccc1O,38*,1,-3,-4,35,-9,19,
CCCCCc1c(O)nc(SCCN2CCOCC2)[nH]c1=O,-6,0,-5,-1,6,nt,nt,
O=C(O)CC(Sc1n[nH]c(=S)s1)C(=O)O (stereo not given),15,6,-2,-2,10,nt,nt,
Cc1cccc(N2C(=O)C(O)=C(C(=O)c3cccs3)C2c2cccc(Oc3ccccc3)c2)n1 (stereo not given),80*,-34,0,-1,16,114*,18,DNA FID DR=>79
O=C(COC(=O)/C=C/c1cccc([N+](=O)[O-])c1)NCC1CCCO1 (stereo not given),48*,1,-5,-3,24,-7,4,
Cc1ccc(-n2cccc2/C=C2/C(=N)N3C(=NC2=O)SN=C3S(C)(=O)=O)cc1Cl,49*,-21,0,-1,46,64*,11,
CCOc1ccc(/C=C/C(=O)c2cc(Br)ccc(=O)c2O)cc1,59*,-23,1,2,22,77*,5,DNA FID DR=>79
COc1ccc2c(c1)c1nnc(SCC(=O)NC3CC3)nc1n2C,-6,-13,0,-3,-19,nt,nt,
Cc1ccc(N2C(=O)[C@@H]3[C@H](C2=O)[C@H]2C=CC=NN2[C@@H]3C(=O)Nc2ccccc2)cc1,16,-10,-4,-4,4,nt,nt,
Cc1nc(NC(=O)c2c(-c3ccccc3Cl)noc2C)sc1C,-5,-34,0,1,10,nt,nt,
O=C(O)Cc1sc(N/N=C\c2ccncc2)nc1-c1ccccc1,55*,-12,-3,-1,-7,-27,-1,
O=C(CSc1ncccn1)N1CCc2ccccc2C1,-12,4,-4,-1,14,nt,nt,
CC(/C=C1\SC(=S)N(NC(=O)c2ccncc2)C1=O)=C\c1ccccc1,78*,-24,-3,0,-8,34,2,
COc1cc(Br)c(/C=C/c2ccc3cccc(O)c3n2)cc1OC,14,-8,-3,-3,-2,nt,nt,
Cc1cn(CC2COC(C)(C)O2)c(=O)[nH]c1=O (stereo not given),38*,-13,-2,0,18,-2,10,
COc1ccc(CCNC(=O)COC(=O)/C=C/c2cc(OC)c(OC)c(OC)c2)cc1OC,43*,-35,-5,-3,2,-15,-41,
CC1=NN(c2ccccc2)C(=O)C1,5,-3,-1,-1,94,nt,nt,
O=C(CN1CCOCC1)NNc1c2ccccc2nc2ccccc12,16,14,0,0,1,nt,nt,
Cc1cc2nc3ccc(=[N+](C)C)cc-3sc2cc1N,58*,104*,6,0,-316,78*,107*,
CCCNC(=O)c1ccccc1NC(=O)c1ccccc1N(C)S(=O)(=O)c1ccc(C)cc1,-2,-7,0,-2,5,nt,nt,
c1coc(-c2nc(-c3ccco3)c(-c3ccco3)nc2-c2ccco2)c1,116*,22,7,-1,?,93*,38*,
CCCCc1cc(=O)oc2cc(OCC(=O)N[C@@H](Cc3ccccc3)C(=O)O)ccc12,50*,-23,0,-2,9,24,-26,
SMILES,HCV NS3 hel inh,DNA FID counter-1,VIM-2 inhibitor,IMP-1 inhibitor,SUMO HTRF inh,NS3 hel confirm,DNA FID counter-2,others
COc1ccc(C(NC(=O)/C=C\c2ccco2)c2ccc(OC)c(OC)c2)cc1 (stereo not given),37*,-26,-4,-1,23,-10,-35,
CCc1ccc(C(=O)C(C)OC(=O)C2COc3ccccc3O2)cc1 (stereo not given),45*,-12,-3,-2,-20,5,-18,
Oc1c(Br)cc(Br)cc1/C=N/Nc1ccc(Cl)nn1,41*,-5,-7,-3,12,-21,6,
Cc1ccc(-c2csc3ncnc(NS(=O)(=O)c4ccc(Cl)cc4)c23)cc1,50*,-13,-2,-3,6,44*,-25,
CCC1=NN2C(=N)/C(=C\c3ccc(OCCOc4ccccc4OC)cc3)C(=O)N=C2S1,19,-17,-3,-4,15,nt,nt,
Cc1cc2nccc(-c3ccc(OCCCF)cc3)n2n1,-5,-20,0,-4,18,nt,nt,
CN(C)c1ccc(/C=C/c2ccc3c4ccccc4ccc3[n+]2-c2ccccc2)cc1,63*,78*,-1,-9,-22,91*,101*,
CN(C)CCn1cnc2c(c1=N)C(c1ccccc1)c1ccc3ccccc3c1O2 (stereo not given),-66,35,4,-1,8,nt,nt,
COc1ccc2c(c1)c1ccc3c(c1n2C)C(=O)C=CC3=O,29,0,5,-2,28,nt,nt,
CCCCn1c(N)c(N(CCC(C)C)C(=O)CCCc2nc3ccccc3s2)c(=O)[nH]c1=O,38*,9,2,1,-14,3,-35,
Cc1ccc(N2C(=O)/C(=C/c3ccco3)SC2=S)cc1,10,-1,-5,-2,14,nt,nt,
COc1ccc2[nH]c3c(c2c1)CCN1C(=O)N([C@@H](C)C(=O)NC2CCCCC2C)C(=O)[C@]31C (stereo not given in full),19,-43,0,-2,1,nt,nt,
COc1ccc(F)cc1S(=O)(=O)NCc1cc(=O)n(C)c(=O)n1C,-2,-3,-4,-2,5,nt,nt,
COc1ccc(OCCSc2nc3ccccc3n2CCC(=O)O)cc1,2,-37,-1,-3,18,nt,nt,
CC(C)c1ccc(OCC(=O)NC(Cc2c[nH]c3ccccc23)C(=O)O)cc1 (stereo not given),48*,-40,2,-2,-2,62*,-40,
Cc1ccc(N=C2NC(=O)/C(=C/C=C/c3ccco3)S2)cc1,114*,0,-1,4,46,9,3,
